Key:
[1] = Intrinsic clearance in CD-1 mouse hepatocytes at 2 uM after 60 to 120 mins; assay type: ADME, cell-based, Hepatocyte; conditions: read-out: CLH
[2] = system: Plasma; experiment: Unbound plasma concentration in CD-1 mouse at 3 mg/kg, iv and 10 mg/kg, po measured at 4 hrs; assay type: ADME, organism-based; conditions: in vivo
Procedure, shortened: (§1)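 Male CD-1 mice, 3 per cohort, dosed 3 mg/kg iv and 10 mg/kg po; plasma drawn at 1 and 4 h, brains harvested from oral groups only. Formulations varied by compound: 40% PEG 400/10% EtOH/50% H₂O; 30% captisol in H₂O; iv 50 mM citrate in saline (pH 4); po 1% CMC/0.5% Tween/5 mM citrate in H₂O.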

[3] = Drug uptake in Hartley guinea pig CSF at 60 mg/kg, po measured at 12 hrs; assay type: ADME, organism-based, Cavia porcellus, Cerebrospinal fluid; set-up: dose 60 mg/kg, route oral; conditions: read-out: Drug uptake
Procedure, shortened: (§2)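 Male Hartley guinea pigs, oral dosing (CMC/Tween/citrate suspension or PEG/EtOH/H₂O solution), six or eight animals per cohort; CSF drug concentration (nM) measured at each time point.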

[4] = Unbound plasma concentration in Hartley guinea pig at 30 mg/kg, po measured at 3 hrs; assay type: ADME, organism-based, Cavia porcellus; set-up: dose 30 mg/kg, route oral; conditions: in vivo
Procedure, shortened: (§3)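 Male Hartley guinea pigs were dosed orally at 30, 60 or 100 mg/kg, with six or eight animals per cohort. The vehicle was either a suspension in 1% CMC/0.5% Tween/5 mM citrate in H₂O or a 40/10/50 PEG/EtOH/H₂O solution, depending on compound. Unbound plasma concentration was sampled at 1–12 h post-dose alongside brain, CSF and CSF Aβ₁₋₄₀.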

[5] = Ratio of unbound drug level in brain to plasma in Sprague-Dawley rat at 60 mg/kg, po measured at 3 hrs; assay type: ADME, organism-based; set-up: dose 60 mg/kg, route oral; conditions: brain and plasma (unbound), read-out: K(p,uu,brain)
Procedure, shortened: (§4)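 Male Sprague–Dawley rats dosed 60 mg/kg po in 1% CMC/0.5% Tween/5 mM citrate in H₂O; plasma, brain and CSF taken at 1, 3, 5, 8 and 12 h; unbound plasma and brain levels and their ratio determined.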

[6] = system: Plasma; experiment: Unbound plasma concentration in cynomolgus monkey at 0.5 mg/kg, iv and 100 mg/kg, po measured at 4 hrs; assay type: ADME, organism-based, Macaca fascicularis; conditions: in vivo
Procedure, shortened: (§5)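 Female cynomolgus monkeys, three per dosing route, received 0.5 mg/kg iv and 100 mg/kg po. Unbound plasma concentration was reported at 2 h and 4 h post-dose.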

[7] = Ratio of unbound drug level in brain to plasma in Hartley guinea pig at 60 mg/kg, po measured at 1 hr; assay type: ADME, organism-based, Cavia porcellus; set-up: dose 60 mg/kg, route oral; conditions: brain and plasma (unbound), read-out: K(p,uu,brain)
Procedure, shortened: (§6)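 Male Hartley guinea pigs given single oral doses of 30, 60 or 100 mg/kg in 1% CMC/0.5% Tween/5 mM citrate in H₂O, 6–8 animals per cohort. Plasma, brain and CSF sampled at 1–12 h; free brain to free plasma ratio computed.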

[8] = Drug uptake in Sprague-Dawley rat CSF at 60 mg/kg, po measured at 5 hrs; assay type: ADME, organism-based, Cerebrospinal fluid; set-up: dose 60 mg/kg, route oral; conditions: read-out: Drug uptake
Procedure, shortened: (§7)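 Male Sprague−Dawley rats dosed orally at 60 mg/kg in 1% CMC/0.5% Tween/5 mM citrate in H₂O; CSF compound concentration (nM) at 1–12 h.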

[9] = system: Cynomolgus monkey; experiment: Hepatic clearance in cynomolgus monkey at 0.5 mg/kg, iv; assay type: ADME, organism-based, Macaca fascicularis, Liver; set-up: dose 0.5 mg/kg, route intravenous; conditions: in vivo
[10] = system: Plasma; experiment: Unbound plasma concentration in Sprague-Dawley rat at 60 mg/kg, po measured at 1 hr; assay type: ADME, organism-based; set-up: dose 60 mg/kg, route oral; conditions: in vivo
Procedure, shortened: (§8)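 Male Sprague-Dawley rats were given a single 60 mg/kg oral dose in 1% CMC/0.5% Tween/5 mM citrate in H₂O. Free plasma concentration was determined at 1, 3, 5, 8 and 12 h. Brain, CSF and CSF Aβ₁₋₄₀ were sampled at the same times.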

[11] = Ratio of unbound drug level in brain to plasma in Hartley guinea pig at 30 mg/kg, po measured at 3 hrs; assay type: ADME, organism-based, Cavia porcellus; set-up: dose 30 mg/kg, route oral; conditions: brain and plasma (unbound), read-out: K(p,uu,brain); procedure, shortened: as §6
[12] = Dissociation constant, pKa of the compound by parallel capillary electrophoresis method; assay type: physicochemical
Procedure, shortened: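 pKa determined by a 24-point parallel capillary electrophoresis method, quantitation by UV absorbance at 229 nm.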

[13] = system: Plasma; experiment: Unbound plasma concentration in cynomolgus monkey at 0.5 mg/kg, iv and 100 mg/kg, po measured at 2 hrs; assay type: ADME, organism-based, Macaca fascicularis; conditions: in vivo; procedure, shortened: as §5
[14] = system: Brain; experiment: Fraction unbound in Sprague-Dawley rat brain at 60 mg/kg, po measured at 8 hrs; assay type: ADME, organism-based; set-up: dose 60 mg/kg, route oral; conditions: in vivo; procedure, shortened: as §4
[15] = Drug uptake in Hartley guinea pig CSF at 30 mg/kg, po measured at 3 hrs; assay type: ADME, organism-based, Cavia porcellus, Cerebrospinal fluid; set-up: dose 30 mg/kg, route oral; conditions: read-out: Drug uptake; procedure, shortened: as §2
[16] = system: Plasma; experiment: Unbound plasma concentration in CD-1 mouse at 3 mg/kg, iv and 10 mg/kg, po measured at 1 hr; assay type: ADME, organism-based; conditions: in vivo; procedure, shortened: as §1
[17] = system: Cavia porcellus; experiment: Hepatic clearance in Hartley guinea pig at 3 mg/kg, iv; assay type: ADME, organism-based, Liver; set-up: dose 3 mg/kg, route intravenous; conditions: in vivo
[18] = Unbound plasma concentration in Hartley guinea pig at 60 mg/kg, po measured at 3 hrs; assay type: ADME, organism-based, Cavia porcellus; set-up: dose 60 mg/kg, route oral; conditions: in vivo; procedure, shortened: as §3
[19] = Drug uptake in Hartley guinea pig CSF at 60 mg/kg, po measured at 3 hrs; assay type: ADME, organism-based, Cavia porcellus, Cerebrospinal fluid; set-up: dose 60 mg/kg, route oral; conditions: read-out: Drug uptake; procedure, shortened: as §2
[20] = Drug uptake in Sprague-Dawley rat CSF at 60 mg/kg, po measured at 1 hr; assay type: ADME, organism-based, Cerebrospinal fluid; set-up: dose 60 mg/kg, route oral; conditions: read-out: Drug uptake; procedure, shortened: as §7
[21] = Drug uptake in Sprague-Dawley rat CSF at 60 mg/kg, po measured at 8 hrs; assay type: ADME, organism-based, Cerebrospinal fluid; set-up: dose 60 mg/kg, route oral; conditions: read-out: Drug uptake; procedure, shortened: as §7
[22] = system: Brain; experiment: Fraction unbound in Sprague-Dawley rat brain at 60 mg/kg, po measured at 12 hrs; assay type: ADME, organism-based; set-up: dose 60 mg/kg, route oral; conditions: in vivo; procedure, shortened: as §4
[23] = Ratio of unbound drug level in brain to plasma in Sprague-Dawley rat at 60 mg/kg, po measured at 12 hrs; assay type: ADME, organism-based; set-up: dose 60 mg/kg, route oral; conditions: brain and plasma (unbound), read-out: K(p,uu,brain); procedure, shortened: as §4
[24] = Ratio of unbound drug level in brain to plasma in CD-1 mouse measured at 1 hr; assay type: ADME; conditions: mouse, 1 h
Procedure, shortened: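 Male CD-1 mice given 10 mg/kg po, 3 per cohort; plasma and brain collected at 1 and 4 h. Free brain/plasma ratio from unbound concentrations; coverage ratio = free brain concentration divided by HEK293 Aβ₁₋₄₀ cell IC50.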

[25] = Drug uptake in Hartley guinea pig CSF at 60 mg/kg, po measured at 5 hrs; assay type: ADME, organism-based, Cavia porcellus, Cerebrospinal fluid; set-up: dose 60 mg/kg, route oral; conditions: read-out: Drug uptake; procedure, shortened: as §2
[26] = system: Mus musculus; experiment: Hepatic clearance in CD-1 mouse at 3 mg/kg, iv; assay type: ADME, organism-based, Liver; set-up: dose 3 mg/kg, route intravenous; conditions: in vivo; procedure, shortened: as §1
[27] = Ratio of unbound drug level in brain to plasma in Hartley guinea pig at 60 mg/kg, po measured at 5 hrs; assay type: ADME, organism-based, Cavia porcellus; set-up: dose 60 mg/kg, route oral; conditions: brain and plasma (unbound), read-out: K(p,uu,brain); procedure, shortened: as §6
[28] = system: Plasma; experiment: Unbound plasma concentration in Sprague-Dawley rat at 60 mg/kg, po measured at 5 hrs; assay type: ADME, organism-based; set-up: dose 60 mg/kg, route oral; conditions: in vivo; procedure, shortened: as §8
[29] = system: Brain; experiment: Fraction unbound in Sprague-Dawley rat brain at 60 mg/kg, po measured at 3 hrs; assay type: ADME, organism-based; set-up: dose 60 mg/kg, route oral; conditions: in vivo; procedure, shortened: as §4
[30] = system: Brain; experiment: Fraction unbound in CD-1 mouse brain at 10 mg/kg, po measured at 4 hrs; assay type: ADME, organism-based; set-up: dose 10 mg/kg, route oral; conditions: in vivo
Procedure, shortened: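 Male CD-1 mice, 3 per cohort, dosed 10 mg/kg orally; brains harvested at 1 and 4 h.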

[31] = Fraction unbound in Hartley guinea pig brain at 100 mg/kg, po measured at 3 hrs; assay type: ADME, organism-based, Cavia porcellus; set-up: dose 100 mg/kg, route oral; conditions: in vivo
[32] = system: Plasma; experiment: Unbound plasma concentration in Sprague-Dawley rat at 60 mg/kg, po measured at 8 hrs; assay type: ADME, organism-based; set-up: dose 60 mg/kg, route oral; conditions: in vivo; procedure, shortened: as §8
[33] = Drug uptake in Sprague-Dawley rat CSF at 60 mg/kg, po measured at 3 hrs; assay type: ADME, organism-based, Cerebrospinal fluid; set-up: dose 60 mg/kg, route oral; conditions: read-out: Drug uptake; procedure, shortened: as §7
[34] = Ratio of unbound drug level in brain to plasma in Hartley guinea pig at 60 mg/kg, po measured at 8 hrs; assay type: ADME, organism-based, Cavia porcellus; set-up: dose 60 mg/kg, route oral; conditions: brain and plasma (unbound), read-out: K(p,uu,brain); procedure, shortened: as §6
[35] = Fraction unbound in Hartley guinea pig brain at 60 mg/kg, po measured at 3 hrs; assay type: ADME, organism-based, Cavia porcellus; set-up: dose 60 mg/kg, route oral; conditions: in vivo
[36] = system: Plasma; experiment: Unbound plasma concentration in Sprague-Dawley rat at 60 mg/kg, po measured at 12 hrs; assay type: ADME, organism-based; set-up: dose 60 mg/kg, route oral; conditions: in vivo; procedure, shortened: as §8

With `CN1C(=O)[C@]2(N=C1N)c1cc(-c3cccnc3F)ccc1O[C@H]1CCOC[C@@H]12` as the compound, how does the CLint scaled at 2 µM [1] read?
The CLint scaled at 2 µM was 36 mL/min/kg.

What about the “Cp(f)” value [2] of the same compound?
The value was 78 nM.

What about the concentration at 12 h [3] of the same compound?
Its concentration at 12 h is 2.6 nM.

What about the “Cp(f)” value [4] of the same compound?
Its value is 5.8 nM.

And the Kp uu at 3 h [5]?
Its Kp uu at 3 h is 0.03.

What about the “Cp(f)” value [6] of the same compound?
The value was 1700 nM.

And the Kp uu at 1 h [7]?
The Kp uu at 1 h was 0.14.

What about the concentration at 5 h [8] of the same compound?
The concentration at 5 h was 200 nM.

And the CLH [9]?
Its CLH is 22 mL/min/kg.

And the “Cp(f)” value [10]?
The value was 3100 nM.

What about the Kp uu at 3 h [11] of the same compound?
The Kp uu at 3 h was 1.6.

And the pKa [12]?
Its pKa is 5.8.

And the “Cp(f)” value [13]?
The value was 3200 nM.

And the “Drug uptake(free)” value [14]?
The value was 84 nM.

And the concentration at 3 h [15]?
Its concentration at 3 h is 9.9 nM.

And the “Cp(f)” value [16]?
Its value is 300 nM.

And the CLH [17]?
The CLH was 110 mL/min/kg.

What about the “Cp(f)” value [18] of the same compound?
The value was 23 nM.

What about the concentration at 3 h [19] of the same compound?
Its concentration at 3 h is 23 nM.

What about the concentration at 1 h [20] of the same compound?
The concentration at 1 h was 290 nM.

What about the concentration at 8 h [21] of the same compound?
The concentration at 8 h was 130 nM.

And the “Drug uptake(free)” value [22]?
The value was 46 nM.

What about the Kp uu at 12 h [23] of the same compound?
Its Kp uu at 12 h is 0.048.

What about the “K(p,uu,brain)” value [24] of the same compound?
The value was 0.08.

And the concentration at 5 h [25]?
Its concentration at 5 h is 6.9 nM.

And the CLH [26]?
Its CLH is 41 mL/min/kg.

What about the Kp uu at 5 h [27] of the same compound?
Its Kp uu at 5 h is 1.7.

What about the “Cp(f)” value [28] of the same compound?
Its value is 2700 nM.

And the “Drug uptake(free)” value [29]?
The value was 66 nM.

What about the “Drug uptake(free)” value [30] of the same compound?
The value was 15 nM.

What about the “Drug uptake(free)” value [31] of the same compound?
The value was 50 nM.

And the “Cp(f)” value [32]?
Its value is 1700 nM.

What about the concentration at 3 h [33] of the same compound?
The concentration at 3 h was 150 nM.

And the Kp uu at 8 h [34]?
The Kp uu at 8 h was > 1.7.

What about the “Drug uptake(free)” value [35] of the same compound?
The value was 34 nM.

What about the “Cp(f)” value [36] of the same compound?
The value was 960 nM.

Source: ChEMBL document CHEMBL3124885, “Discovery of 7-tetrahydropyran-2-yl chromans: β-site amyloid precursor protein cleaving enzyme 1 (BACE1) inhibitors that reduce amyloid β-protein (Aβ) in the central nervous system” (J Med Chem, 2014)
